According to ChEMBL document CHEMBL1938338, “In vitro inhibition of translation initiation by N,N'-diarylureas--potential anti-cancer agents” (Bioorg Med Chem Lett, 2012):
Activity calls are given as the source filed them. The calls are words filed in the database; no cut-off is given here.

Assays:
[1] = Antiproliferative activity against human CRL2351 cells after 5 days by SRB assay; format: functional, cell-based; conditions: 120 h
Outline: (§1)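 Adherent cells were exposed for 5 days to four concentrations (0.54, 1.8, 6, 20 µM), each point in triplicate. Cells were fixed in cold 10% TCA, stained with 0.4% SRB in 1% acetic acid and solubilized in 10 mM Tris pH 10, then A490 was read. Time-zero plates were included. IC50 is 50% growth inhibition from 100×(T−T0)/(C−T0).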

[2] = Antiproliferative activity against human CRL2813 cells after 5 days by SRB assay; format: functional, cell-based; conditions: CRL2813, 120 h; outline: as §1
[3] = Aqueous solubility of compound; format: physicochemical; conditions: buffer
[4] = Antiproliferative activity against mouse KLN205 cells after 5 days by SRB assay; format: functional, cell-based; conditions: 120 h; outline: as §1
[5] = target: Eukaryotic translation initiation factor 2-alpha kinase 1 (Homo sapiens) (UniProt Q9BQI3); experiment: Activation of EIF2alpha kinase in human CRL2351 cells assessed as reduction in eIF2-GTP-initiator methionine tRNA ternary complex measuring increase in firefly/renilla luciferase ratio at 5 uM after 16 hrs by dual luciferase reporter gene assay relative to control; format: cell-based
Outline: (§2)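 CRL-2351 cells (10^4 per well) were transiently transfected one day after seeding with the bidirectional pBISA-DL(ATF-4) firefly/renilla luciferase plasmid (Lipofectamine 2000). After 16 h compound exposure, lysates were read by Dual-Glo luciferase. F/R ratio was normalized to DMSO vehicle (F/R = 1). Runs were dose-response with at least four points, in triplicate.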

[6] = target: Eukaryotic translation initiation factor 2-alpha kinase 1 (Homo sapiens) (UniProt Q9BQI3); experiment: Activation of EIF2alpha kinase in human CRL2351 cells assessed as reduction in eIF2-GTP-initiator methionine tRNA ternary complex measuring increase in firefly/renilla luciferase ratio at 20 uM after 16 hrs by dual luciferase reporter gene assay relative to control; format: cell-based; outline: as §2
[7] = target: Eukaryotic translation initiation factor 2-alpha kinase 1 (Homo sapiens) (UniProt Q9BQI3); experiment: Activation of EIF2alpha kinase in human CRL2351 cells assessed as reduction in eIF2-GTP-initiator methionine tRNA ternary complex measuring increase in firefly/renilla luciferase ratio at 2.5 to 20 uM after 16 hrs by dual luciferase reporter gene assay relative to control; format: cell-based; outline: as §2
[8] = target: Eukaryotic translation initiation factor 2-alpha kinase 1 (Homo sapiens) (UniProt Q9BQI3); experiment: Activation of EIF2alpha kinase in human CRL2351 cells assessed as reduction in eIF2-GTP-initiator methionine tRNA ternary complex measuring increase in firefly/renilla luciferase ratio at 10 uM after 16 hrs by dual luciferase reporter gene assay relative to control; format: cell-based; outline: as §2
[9] = target: Eukaryotic translation initiation factor 2-alpha kinase 1 (Homo sapiens) (UniProt Q9BQI3); experiment: Activation of EIF2alpha kinase in human CRL2351 cells assessed as reduction in eIF2-GTP-initiator methionine tRNA ternary complex measuring increase in firefly/renilla luciferase ratio at 2.5 uM after 16 hrs by dual luciferase reporter gene assay relative to control; format: cell-based; outline: as §2
[10] = target: Eukaryotic translation initiation factor 2-alpha kinase 1 (Mus musculus) (UniProt Q9Z2R9); experiment: Activation of EIF2alpha kinase in mouse KLN205 cells assessed as CHOP mRNA expression at 20 uM after 5 hrs by PCR analysis; format: cell-based
[11] = target: Eukaryotic translation initiation factor 2-alpha kinase 1 (Homo sapiens) (UniProt Q9BQI3); experiment: Activation of EIF2alpha kinase in human CRL2351 cells assessed as phosphorylation of eIF2alpha at 5 uM […] by Western blot analysis; format: cell-based
Outline: (§3)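 Cells were grown to 70% confluency in serum-containing medium without antibiotics, then treated (KLN at 20 µM, CRL-2351 at 5 µM) for 6 h. They were washed in cold PBS and lysed on ice for 1 h. Protein was measured by BCA. SDS-PAGE immunoblots were probed for phospho-Ser51 eIF2α, total eIF2α, CHOP and β-actin.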

[12] = target: Eukaryotic translation initiation factor 2-alpha kinase 1 (Homo sapiens) (UniProt Q9BQI3); experiment: Activation of EIF2alpha kinase in human CRL2351 cells assessed as CHOP mRNA expression at 5 uM after 5 hrs by PCR analysis; format: cell-based
[13] = target: Eukaryotic translation initiation factor 2-alpha kinase 1 (Homo sapiens) (UniProt Q9BQI3); experiment: Activation of EIF2alpha kinase in human CRL2351 cells assessed as CHOP protein expression at 5 uM […] by Western blot analysis; format: cell-based; outline: as §3
[14] = target: Eukaryotic translation initiation factor 2-alpha kinase 1 (Mus musculus) (UniProt Q9Z2R9); experiment: Activation of EIF2alpha kinase in mouse KLN205 cells assessed as phosphorylation of eIF2alpha at 20 uM […] by Western blot analysis; format: cell-based; outline: as §3
[15] = target: Eukaryotic translation initiation factor 2-alpha kinase 1 (Mus musculus) (UniProt Q9Z2R9); experiment: Activation of EIF2alpha kinase in mouse KLN205 cells assessed as reduction in eIF2-GTP-initiator methionine tRNA ternary complex measuring increase in firefly/renilla luciferase ratio at 2.5 to 80 uM after 16 hrs by dual luciferase reporter gene assay relative to control; format: cell-based
Outline: (§4)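 KLN-205 cells were stably transfected with the bidirectional pBISA-DL(ATF-4) firefly/renilla luciferase reporter: 10^5 cells were seeded per 60-mm dish, transfected the next day and selected with antibiotics. After 16 h compound exposure, lysates were read by Dual-Glo luciferase. F/R ratio was normalized to DMSO vehicle (F/R = 1).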

[16] = target: Eukaryotic translation initiation factor 2-alpha kinase 1 (Mus musculus) (UniProt Q9Z2R9); experiment: Activation of EIF2alpha kinase in mouse KLN205 cells assessed as CHOP protein expression at 20 uM after […] by Western blot analysis; format: cell-based; outline: as §3
[17] = target: Eukaryotic translation initiation factor 2-alpha kinase 1 (Homo sapiens) (UniProt Q9BQI3); experiment: Activation of EIF2alpha kinase in human CRL2351 cells assessed as reduction in eIF2-GTP-initiator methionine tRNA ternary complex measuring increase in firefly/renilla luciferase ratio at 2.5 to 80 uM after 16 hrs by dual luciferase reporter gene assay relative to control; format: cell-based; outline: as §2
[18] = target: Eukaryotic translation initiation factor 2-alpha kinase 1 (Mus musculus) (UniProt Q9Z2R9); experiment: Activation of EIF2alpha kinase in mouse KLN205 cells assessed as reduction in eIF2-GTP-initiator methionine tRNA ternary complex measuring increase in firefly/renilla luciferase ratio at 20 uM after 16 hrs by dual luciferase reporter gene assay relative to control; format: cell-based; outline: as §4
[19] = target: Eukaryotic translation initiation factor 2-alpha kinase 1 (Homo sapiens) (UniProt Q9BQI3); experiment: Activation of EIF2alpha kinase in human CRL2351 cells assessed as reduction in eIF2-GTP-initiator methionine tRNA ternary complex measuring increase in firefly/renilla luciferase ratio at 40 uM after 16 hrs by dual luciferase reporter gene assay relative to control; format: cell-based; outline: as §2
[20] = target: Eukaryotic translation initiation factor 2-alpha kinase 1 (Mus musculus) (UniProt Q9Z2R9); experiment: Activation of EIF2alpha kinase in mouse KLN205 cells assessed as reduction in eIF2-GTP-initiator methionine tRNA ternary complex measuring increase in firefly/renilla luciferase ratio at 5 uM after 16 hrs by dual luciferase reporter gene assay relative to control; format: cell-based; outline: as §4

Chain of Eukaryotic translation initiation factor 2-alpha kinase 1 (Homo sapiens) (Q9BQI3 whole entry): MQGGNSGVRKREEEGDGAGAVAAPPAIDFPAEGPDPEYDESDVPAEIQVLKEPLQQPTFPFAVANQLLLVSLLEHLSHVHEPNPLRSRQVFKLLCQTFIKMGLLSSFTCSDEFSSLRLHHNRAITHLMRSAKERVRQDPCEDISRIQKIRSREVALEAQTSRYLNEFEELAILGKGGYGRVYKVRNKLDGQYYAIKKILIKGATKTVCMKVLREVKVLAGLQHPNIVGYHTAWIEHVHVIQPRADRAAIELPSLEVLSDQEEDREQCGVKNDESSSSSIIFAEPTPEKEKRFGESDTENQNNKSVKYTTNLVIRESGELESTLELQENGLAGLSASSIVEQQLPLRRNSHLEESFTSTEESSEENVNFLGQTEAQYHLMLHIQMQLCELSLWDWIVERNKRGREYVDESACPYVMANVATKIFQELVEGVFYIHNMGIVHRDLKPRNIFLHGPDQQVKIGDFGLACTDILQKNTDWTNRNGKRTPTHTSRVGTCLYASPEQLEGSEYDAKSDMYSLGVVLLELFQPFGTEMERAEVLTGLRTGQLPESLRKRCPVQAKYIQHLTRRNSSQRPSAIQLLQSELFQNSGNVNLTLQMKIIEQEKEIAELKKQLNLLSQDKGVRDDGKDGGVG
Chain of Eukaryotic translation initiation factor 2-alpha kinase 1 (Mus musculus) (Q9Z2R9 whole entry): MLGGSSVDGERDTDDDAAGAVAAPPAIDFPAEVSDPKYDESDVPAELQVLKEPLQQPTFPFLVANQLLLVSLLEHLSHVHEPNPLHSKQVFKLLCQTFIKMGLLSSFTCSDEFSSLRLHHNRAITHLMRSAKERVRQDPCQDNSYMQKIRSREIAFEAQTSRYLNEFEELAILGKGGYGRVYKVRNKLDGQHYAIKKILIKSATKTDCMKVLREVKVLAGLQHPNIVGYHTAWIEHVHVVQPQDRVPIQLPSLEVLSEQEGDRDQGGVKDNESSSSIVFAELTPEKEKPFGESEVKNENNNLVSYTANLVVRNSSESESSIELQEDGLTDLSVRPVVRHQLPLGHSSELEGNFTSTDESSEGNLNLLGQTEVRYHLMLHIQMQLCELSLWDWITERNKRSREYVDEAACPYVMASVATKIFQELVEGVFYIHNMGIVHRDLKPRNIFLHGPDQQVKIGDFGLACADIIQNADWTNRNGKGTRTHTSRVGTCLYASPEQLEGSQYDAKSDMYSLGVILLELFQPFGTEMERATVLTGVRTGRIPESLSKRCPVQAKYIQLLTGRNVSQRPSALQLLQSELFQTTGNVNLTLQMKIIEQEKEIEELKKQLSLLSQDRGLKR

SMILES | IC50 [1] | IC50 [2] | IC50 [4] | also measured
O=C(Nc1ccc(Cl)c(Cl)c1)Nc1ccc(Cl)c(Cl)c1 | 2400 nM | 1000 nM | > 20000 nM | solubility [3]: Insoluble; Ratio [5]: 11
COc1cc(NC(=O)Nc2ccc(Cl)c(C(F)(F)F)c2)ccc1C | 2300 nM | 2800 nM | 18600 nM | Ratio [5]: 8
O=C(Nc1cc(C(F)(F)F)cc(C(F)(F)F)c1)Nc1ncccc1O | 700 nM | 600 nM | 14800 nM | –
Cc1ccc(NC(=O)Nc2ccc(Cl)c(Cl)c2)cc1O | 7500 nM | 2300 nM | > 20000 nM | Ratio [6]: 11
Cc1ccc(NC(=O)Nc2ccc(Cl)c(Cl)c2)cc1OCCN1CCOCC1 | 2400 nM | 12000 nM | > 20000 nM | Activity [7]: Active
Cc1ccc(NC(=O)Nc2cc(C(F)(F)F)cc(C(F)(F)F)c2)cc1OCCN(C)C | 2400 nM | 7600 nM | 8900 nM | Ratio [8]: 9
O=C(Nc1ccc(Cl)c(C(F)(F)F)c1)Nc1ccc(Cl)c(C(F)(F)F)c1 | 2400 nM | 1800 nM | 1300 nM | solubility [3]: Insoluble; Ratio [9]: 11
O=C(Nc1ccc(Cl)c(C(F)(F)F)c1)Nc1ncccc1O | 800 nM | 600 nM | 15400 nM | Activity [10]: Active; Activity [11]: Active; Activity [12]: Active; Activity [13]: Active; Activity [14]: Active; Activity [15]: Active; Activity [16]: Active; Activity [17]: Active
Cc1ccc(NC(=O)Nc2cc(C(F)(F)F)cc(C(F)(F)F)c2)cc1OCCN1CCOCC1 | 2300 nM | 800 nM | 18800 nM | Ratio [8]: 10
O=C(Nc1cc(C(F)(F)F)cc(C(F)(F)F)c1)Nc1cc(C(F)(F)F)cc(C(F)(F)F)c1 | 1800 nM | 300 nM | 4200 nM | Activity [18]: Active; solubility [3]: Insoluble; Activity [10]: Active; Activity [11]: Active; Activity [12]: Active; Activity [13]: Active; Activity [14]: Active; Activity [16]: Active; Ratio [9]: 11
Cc1ccc(NC(=O)Nc2ccc(Cl)c(C(F)(F)F)c2)cc1O | 9500 nM | 1600 nM | > 20000 nM | Ratio [8]: 11
Cc1ccc(NC(=O)Nc2ccc(Cl)c(C(F)(F)F)c2)cc1OCCN(C)C | 2400 nM | 2300 nM | 13600 nM | –
Cc1ccc(NC(=O)Nc2ccc(Cl)c(C(F)(F)F)c2)cc1OCCN1CCNCC1 | 1800 nM | 2500 nM | > 20000 nM | –
COc1cc(NC(=O)Nc2ccc(Cl)c(Cl)c2)ccc1C | 800 nM | 500 nM | > 20000 nM | Activity [10]: inactive; Ratio [5]: < 2; Activity [11]: inactive; Activity [12]: inactive; Activity [13]: inactive; Activity [14]: inactive; Activity [16]: inactive; Activity [7]: inactive
Cc1ccc(NC(=O)Nc2ccc(Cl)c(Cl)c2)cc1OCCN(C)C | 4100 nM | 5800 nM | 14700 nM | Activity [7]: Active
Cc1ccc(NC(=O)Nc2ccc(Cl)c(Cl)c2)cc1OCCN1CCNCC1 | 5000 nM | 5200 nM | > 20000 nM | Activity [7]: Active
Cc1ccc(NC(=O)Nc2ccc(Cl)c(C(F)(F)F)c2)cc1OCCN1CCOCC1 | 2600 nM | 1100 nM | > 20000 nM | –
O=C(Nc1ccc(Cl)c(Cl)c1)Nc1ncccc1O | 1400 nM | 1600 nM | > 20000 nM | Ratio [19]: 12
Cc1ccc(NC(=O)Nc2cc(C(F)(F)F)cc(C(F)(F)F)c2)cc1OCCN1CCNCC1 | 4200 nM | 3200 nM | > 20000 nM | Ratio [8]: 9
Cc1ccc(NC(=O)Nc2cc(C(F)(F)F)cc(C(F)(F)F)c2)cc1O | 2800 nM | 1200 nM | 15700 nM | –
COc1cc(NC(=O)Nc2cc(C(F)(F)F)cc(C(F)(F)F)c2)ccc1C | 1800 nM | 500 nM | 6600 nM | Activity [10]: Active; Ratio [5]: 9; Activity [11]: Active; Activity [12]: Active; Activity [13]: Active; Activity [20]: Active; Activity [14]: Active; Activity [16]: Active
